Many of the other results were omitted from the sample, so hits are more common in it than they were.
INS promoter act – TRM-6 insulin promoter activation; activation, % at 2 µM; AID 1296; TRM-6 cells, insulin promoter eGFP reporter, imaging; plate-scaled: unstimulated 0, stimulated control 100; 0.81% of 130,000 active;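 active means activation at 2 µM above a set limit, confirmed on inspection of the cell images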;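 further: share of cells whose green reporter signal exceeds an intensity cutoff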
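System: human fetal islet-derived TRM-6 cells with tamoxifen-inducible insulin promoter–eGFP reporter; input: seeding density of 1,000 cells per well; buffer or medium: Low-glucose (5.5 mM) medium with tamoxifen; incubation: compound exposure 48 h, 37 °C; measured by: high-content imaging of fixed cells with Hoechst nuclear stain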
Of the large screens only hits and unclear results are named; the others gave an inactive call; [ ] = dose if it differs, or a comment.

Nn1c(SCC(=O)NC(=O)NCc2ccco2)nnc1-c1ccc(OC(F)F)cc1	none
COc1ccc(NC(=S)NCCSc2ccc(Cl)cc2)c(OC)c1	none
O=C1CCCC(O)=C1C=NCc1ccccc1	none
Cc1cccc(CSCCNC(=O)c2ccc(CN3CCOCC3)cc2)c1	none
N#Cc1c(NC(=O)c2cccnc2)sc2c1CCC2	none
C=CCn1c(SCc2ccc(C#N)cc2)nnc1-c1cccc(OC)c1	INS promoter act 164
Cc1nc(N)c(C#N)c(-c2ccccc2)c1C	none
Cc1ccc2cc(CN(Cc3ccco3)C(=O)NCc3ccccc3)c(=O)[nH]c2c1C	INS promoter act 160
COc1cc(/C=C2\S/C(=N/S(=O)(=O)c3ccc(C)cc3)NC2=O)c([N+](=O)[O-])cc1OC	INS promoter act 453.3
Cc1ccccc1NC(=O)COC(=O)Cc1ccsc1	none
O=C(NCCc1nc2ccccc2[nH]1)/C(=C/c1ccco1)NC(=O)c1ccc(Br)o1	none
COc1ccc(N(CC(=O)Nc2ccccc2SC)S(C)(=O)=O)cc1OC	INS promoter act 614.3
CC(C)(C)N1C(=O)c2ccc(C(=O)NCc3ccco3)cc2C1=O	none
Cc1cc(NC(=O)COC(=O)c2oc3c(ccc4ccccc43)c2C)no1	INS promoter act 415
O=C1Nc2ccccc2N(O)N1c1cc(-c2ccccc2)[nH]n1	none
Cn1cc(/C=N/NC(=O)COc2ccccc2[N+](=O)[O-])c2ccccc21	none
CCCC(C(=O)NC1CCCCC1)N(Cc1ccco1)C(=O)CNS(=O)(=O)c1ccccc1 (centres undefined)	INS promoter act 77
O=C(NCc1cccnc1)c1ccc(COc2cccc3ccccc23)o1	none
N#CC(C#N)=C1C=C2C=C(N3CCCCCC3)CCC2CC1 (centres undefined)	INS promoter act 222.6
CCOC(=O)/C=c1\s/c(=C\c2c(OCC)ccc3ccccc23)c(=O)n1CC(=O)NCC1CCCO1 (centres undefined)	none
Cc1noc(NS(=O)(=O)c2ccc(NC(=O)CSc3n[nH]c(-c4ccccc4)n3)cc2)c1C	INS promoter act 154
CCCCP(=O)(CCCC)Cc1ccccc1O	INS promoter act 610
CCOC(=O)N1CCN(C(=O)CSc2ccc(-c3ccccc3)nn2)CC1	none
CCN(Cc1nc2ccccc2c(=O)[nH]1)Cc1cc(=O)oc2cc(OC)ccc12	none
CC1CCc2c(sc(NS(=O)(=O)c3ccccc3)c2C(=O)OC(C)C)C1 (centres undefined)	none
COc1ccc(C(=O)COC(=O)CCN=C2NS(=O)(=O)c3ccccc32)cc1OC	none
OCc1nc2ccccc2n1CCCOc1ccc(Br)cc1	none
N=c1c2c(-c3ccccc3)c(-c3ccccc3)n(Cc3ccco3)c2ncn1CCO	none
COC(=O)c1cc2sc(Cl)cc2n1CC(=O)NCCC(C)C	none
C=CCNC(=O)COc1ccc(N(C)S(=O)(=O)c2ccc(NC(C)=O)cc2)cc1	none
CCOc1ccc(C2=Cc3cc(OC)c(OC)cc3C(=C(Cl)Cl)O2)cc1	none
N#CCCn1cc(C(=O)Nc2ccccc2Br)c(-c2cccs2)n1	INS promoter act 457
Cc1ccc(/C(N)=N/OC(=O)COc2ccccc2Cl)cc1	none
Cc1ccccc1C1CC(=O)NC2=C1C(=O)CCC2 (centres undefined)	none
COc1ccc(-n2nc(C(=O)NCC(=O)NCC3CCCO3)c3ccccc3c2=O)cc1Cl (centres undefined)	none
Cc1cccc(N2CCN(c3nc4ccc(Cl)cc4n4cnnc34)CC2)c1C	none
CCNC(=O)NC(=O)C(C)Sc1ccc2c(c1)OCCO2 (centres undefined)	none
CCC(=O)N1C(=O)C2(Nc3ccccc3N2)c2ccccc21	none
Cc1cc(NC(=O)CSc2nc3c([nH]c4ccccc43)c(=O)n2-c2cccc(C(F)(F)F)c2)no1	none
Cc1cc(C)n(Cc2ccc(Cl)c(Cl)c2)c(=O)c1S(=O)(=O)c1ccccc1	none
O=C(CCCOc1ccccc1)Nc1cccc([N+](=O)[O-])c1	none
Cn1c(N)c(C(=O)COC(=O)CCC2CCCCC2)c(=O)n(C)c1=O	none
CC(C)C[C@H](NC(=O)OC(C)(C)C)c1n[nH]c(=S)n1N	none
Cc1c(OCc2ccc([N+](=O)[O-])cc2)ccc2c3c(c(=O)oc12)CCC3	none
COc1ccc2c(c1)-c1ccccc1S(=O)(=O)N2C(C)=O	INS promoter act 183.9
Clc1ccc(OCc2nc(-c3ccncc3)no2)c(Cl)c1	none
Cc1ccc(Nc2nc(-c3ccc(S(=O)(=O)N4CCOCC4)cc3)cs2)cc1Cl	none
Fc1cccc(-c2cc3nc4c(c(N5CCC6(CC5)OCCO6)n3n2)CCCC4)c1	none
O=C(CSCc1ccc(Cl)cc1)Nc1ccc2c(c1)OCCO2	none
Cc1ccsc1/C=N/N1CCN(C2c3ccccc3-c3ccccc32)CC1	none
O=C1c2ccc(Br)cc2C(=O)N1c1ccc(Cc2ccncc2)cc1	none
Cc1ccc(C(=O)NC(C)(COc2nonc2C)COc2nonc2C)cc1	none
CNC(=O)/C(C#N)=C\c1ccc(CNS(=O)(=O)c2ccccc2)o1	none
CCC(C)(C)NC(=O)CN(C(=O)c1snc(C(N)=O)c1N)c1ccc2c(c1)OCO2	none
COc1cccc(CC(Cc2nc3ccccc3[nH]2)c2nc3ccccc3[nH]2)c1 (centres undefined)	none
COc1ccc(CC(=O)N2CC(C)CC(C)C2)cc1 (centres undefined)	none
N#CC1=C(N)C2=C(N3CCCCC3)CCCC2C1(C#N)C#N (centres undefined)	none
O=C(CCc1nc2ccccc2[nH]c1=O)OCC(=O)c1cccc2ccccc12	INS promoter act 82.9
Cc1ccc(/C=C/C(=O)O)cc1S(=O)(=O)N(CCO)CCO	none
COc1ccc(N(C(=O)c2ccco2)S(=O)(=O)c2cc(OC)ccc2OC)cc1	none
CCCCC(=O)NS(=O)(=O)c1ccc(N=NN2CCOCC2)cc1	none
Cc1ccc(Cn2nnc(C(=O)Nc3cc(C)ccc3C)c2N)cc1	none
O=C1NC2CCCCC2NC1CC(=O)N1CCN(c2ccccc2)CC1 (centres undefined)	none
CN(C)c1ccc(/C=N/N=C/c2ccccc2O)cc1	none
O=C(c1ccc(-c2ccccc2)cc1)N1CCCC1	none
CCNc1nc(Oc2ccc(=O)[nH]n2)nc(SC)n1	none
O=C(CCc1ccc(Oc2cc([N+](=O)[O-])cc([N+](=O)[O-])c2)cc1)NC1CCCC1	none
COc1cc(NC(=O)c2ccc3c(c2)OCO3)c2ncccc2c1	INS promoter act 412
COC(=O)CNc1ccc2c(c1)OCO2	none
COc1ccc(-c2ccc3c(n2)sc2c(=O)[nH]c(=O)[nH]c23)cc1OC	none
C/C(=N\NC(=O)c1c(Cl)c(C)nn1C)c1cccc(NC(=O)COc2ccc(Cl)cc2)c1	none
Cc1cc(N2CCN(S(=O)(=O)c3ccc(Cl)cc3)CC2)c2ccccc2n1	INS promoter act 100
COc1cccc(NC(=S)N(CCc2c(C)[nH]c3ccc(C)cc23)Cc2cccs2)c1	none
CC(=O)Nc1ccc(C(=O)Nc2ccc(S(=O)(=O)NCC3CCCO3)cc2)cc1 (centres undefined)	none
COc1ccc(N2C(=O)CC(SCC(=O)O)C2=O)cc1 (centres undefined)	INS promoter act 437.5
O=C(CNC(=O)c1cccc(F)c1)N/N=C/c1ccc([N+](=O)[O-])s1	none
CCCCCC1CC(CC(=O)Nc2ccc([N+](=O)[O-])cc2)C(=O)O1 (centres undefined)	none
O=C(Cc1ccc(F)cc1)NCC1CCCO1 (centres undefined)	none
CCC(=O)Oc1c(-c2ccccc2)c2nc3ccccc3nc2c2ccccc12	none
COc1ccc([N+](=O)[O-])cc1NC(=O)COC(=O)C=C(C)C	none
Cc1ccc(S(=O)(=O)Nc2ccc(N(C)C)cc2)cc1	none
Cc1cc(NC(=O)c2ccc(S(=O)(=O)N(C)CC3CCCO3)cc2)no1 (centres undefined)	INS promoter act 414
Nc1ccc2c3c(cccc13)CC2	INS promoter act 377
CC(C)N(C)C(=O)C(=O)c1cccn1-c1cccc(Cl)c1C#N	none
